Measurements: ChEMBL document CHEMBL5252656, “Cyclic Peptidic Furin Inhibitors Developed by Combinatorial Chemistry” (ACS Med Chem Lett, 2023)
The source made the active and inactive calls. No cut-off for these calls is given here. Bridge positions count the residues as written; N and C are the ends. Peptide text beside a SMILES is read from it.

Columns and labels:
[1] = Stability in human serum assessed as parent compound remaining at 1.54 mM and measured after 24 hrs by MALDI-MS analysis; assay type: ADME, cell-free
Summary of the method: (§1)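 Peptide stock (1.54 mM) was diluted 10-fold into human serum and held at 37 °C. Samples were taken at 0, 1, 2, 3, 5 and 24 h, precipitated with equal volume acetonitrile and centrifuged 10 min. Supernatant was analysed by RP-HPLC (C18, 10–90% B over 40 min) and MALDI-TOF MS.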

[2] = molecular target: Furin (Homo sapiens) (UniProt P09958); test: Inhibition of human furin in human PANC-1 cells assessed as release of fluorescent AMC using Pyr-Arg-Thr-Arg-AMC as substrate preincubated for 10 mins in presence of SFTI-1 then incubation with ligand for 30 mins followed by substrate addition by plate reader analysis; assay type: cell-based; details: time 40.0 min
Chain of Furin (Homo sapiens) (P09958 whole entry): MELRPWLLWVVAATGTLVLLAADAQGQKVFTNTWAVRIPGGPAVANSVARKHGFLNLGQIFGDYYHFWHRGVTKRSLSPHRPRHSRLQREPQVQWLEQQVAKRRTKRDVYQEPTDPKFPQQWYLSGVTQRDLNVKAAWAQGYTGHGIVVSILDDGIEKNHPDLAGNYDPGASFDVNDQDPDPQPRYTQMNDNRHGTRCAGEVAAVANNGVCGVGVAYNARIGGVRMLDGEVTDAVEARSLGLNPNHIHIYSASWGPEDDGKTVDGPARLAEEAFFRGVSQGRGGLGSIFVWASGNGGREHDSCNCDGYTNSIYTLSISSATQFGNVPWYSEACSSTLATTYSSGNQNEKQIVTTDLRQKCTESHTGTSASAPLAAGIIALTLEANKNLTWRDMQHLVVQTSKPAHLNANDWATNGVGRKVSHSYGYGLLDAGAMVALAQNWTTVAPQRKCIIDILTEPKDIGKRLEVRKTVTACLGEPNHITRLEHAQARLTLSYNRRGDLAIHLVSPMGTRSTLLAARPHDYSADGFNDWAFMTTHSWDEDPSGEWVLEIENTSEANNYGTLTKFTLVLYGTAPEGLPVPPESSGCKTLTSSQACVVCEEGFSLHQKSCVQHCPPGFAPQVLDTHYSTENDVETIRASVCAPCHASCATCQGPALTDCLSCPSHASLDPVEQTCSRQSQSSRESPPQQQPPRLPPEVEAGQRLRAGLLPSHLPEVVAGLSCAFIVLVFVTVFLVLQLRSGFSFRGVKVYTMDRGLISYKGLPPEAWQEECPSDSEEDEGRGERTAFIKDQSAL
Summary of the method: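 PANC-1 cells grown in DMEM with 10% FBS and 1% P/S at 37 °C, 5% CO2. Cell lysate was prepared in protease inhibitor cocktail and diluted 10-fold in pH 7.5 HEPES/CaCl2 buffer. It was given SFTI-1 (100 μM final) for 10 min at 37 °C, then peptide (100 μM final) for 30 min, then Pyr-RTR-AMC (100 μM final). AMC release was followed; % inhibition vs no-inhibitor control.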

[3] = molecular target: Furin (Homo sapiens) (UniProt P09958); test: Inhibition of human furin in human PANC-1 cells assessed as release of fluorescent AMC using Pyr-Arg-Thr-Arg-AMC as substrate preincubated for 30 mins followed by substrate addition by plate reader analysis; assay type: cell-based; set-up: concentration or dose not given beside the values
Summary of the method: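 PANC-1 lysate (DMEM/10% FBS culture, protease-inhibitor cocktail extraction) was diluted 10-fold in 100 mM HEPES, 1 mM CaCl2, pH 7.5, then warmed 15 min at 37 °C. Peptide (100 μM final) was added for 30 min at 37 °C, then Pyr-RTR-AMC substrate (100 μM final). AMC release was monitored over time; % inhibition relative to no-inhibitor control.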

[4] = Stability in human serum assessed as parent compound remaining at 1.54 mM and measured after 24 hrs by RP-HPLC analysis; assay type: ADME, cell-free; summary of the method: as §1
[5] = molecular target: T1, Transmembrane protease serine 6 (Homo sapiens) (UniProt Q8IU80); test: Inhibition of recombinant human matriptase 2 using Boc-Gln-Ala-Arg-AMC as substrate at 3.85 to 385 nM preincubated for 30 mins followed by substrate addition and measured for 40 mins by microplate reader method; details: dose 3.85-385 nM, time 70.0 min
T1 sequence (whole entry): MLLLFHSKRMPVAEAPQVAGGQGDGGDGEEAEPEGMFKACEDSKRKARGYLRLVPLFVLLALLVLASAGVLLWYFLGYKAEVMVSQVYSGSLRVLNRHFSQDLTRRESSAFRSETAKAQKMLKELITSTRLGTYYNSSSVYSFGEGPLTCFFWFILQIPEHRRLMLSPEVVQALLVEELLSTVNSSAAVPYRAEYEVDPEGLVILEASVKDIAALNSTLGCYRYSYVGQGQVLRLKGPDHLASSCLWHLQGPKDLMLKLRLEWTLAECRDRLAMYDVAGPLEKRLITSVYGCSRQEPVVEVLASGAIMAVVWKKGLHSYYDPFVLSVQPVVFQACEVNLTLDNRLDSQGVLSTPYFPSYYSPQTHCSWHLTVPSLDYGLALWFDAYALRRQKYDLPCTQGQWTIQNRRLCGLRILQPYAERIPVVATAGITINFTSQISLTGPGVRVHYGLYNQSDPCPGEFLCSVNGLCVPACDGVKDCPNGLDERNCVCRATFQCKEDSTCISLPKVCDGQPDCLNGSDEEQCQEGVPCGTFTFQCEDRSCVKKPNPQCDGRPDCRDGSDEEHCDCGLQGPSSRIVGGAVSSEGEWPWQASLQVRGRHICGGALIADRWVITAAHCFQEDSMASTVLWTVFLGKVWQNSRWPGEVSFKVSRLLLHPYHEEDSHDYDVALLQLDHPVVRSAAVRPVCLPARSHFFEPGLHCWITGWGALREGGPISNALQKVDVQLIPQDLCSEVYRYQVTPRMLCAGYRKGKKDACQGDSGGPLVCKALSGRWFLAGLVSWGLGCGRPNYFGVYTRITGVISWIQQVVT
Summary of the method: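 Recombinant human matriptase-2 (1.51 U/mL) in 50 mM Tris-Cl pH 8.3, 150 mM NaCl, 0.01% Triton X-100 was preincubated with compound 30 min at 37 °C. Boc-QAR-AMC (5 μM final) was then added; fluorescence (ex 380/em 450 nm) read ≥40 min. % inhibition vs no-inhibitor control.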

[6] = molecular target: Furin (Homo sapiens) (UniProt P09958); test: Inhibition of recombinant human furin using Pyr-Arg-Thr-Lys-Arg-AMC as substrate at 2.4 nM preincubated for 30 mins followed by substrate addition and measured for 40 mins by microplate reader method; details: time 70.0 min
[7] = molecular target: Furin (Homo sapiens) (UniProt P09958); test: Inhibition of recombinant human furin using Pyr-Arg-Thr-Lys-Arg-AMC as substrate at 77 nM preincubated for 30 mins followed by substrate addition and measured for 40 mins by microplate reader method; details: time 70.0 min
[8] = molecular target: Furin (Homo sapiens) (UniProt P09958); test: Inhibition of recombinant human furin using Pyr-Arg-Thr-Lys-Arg-AMC as substrate at 24 nM preincubated for 30 mins followed by substrate addition and measured for 40 mins by microplate reader method; details: time 70.0 min

Structure (SMILES)	Stability [1]	inhibition [2] [%]	inhibition [3] [%]	Stability [4]	inhibition [5]	inhibition [6] [%]	inhibition [7] [%]	inhibition [8] [%]
CC[C@H](C)[C@@H]1NC(=O)[C@@H]2CCCN2C(=O)[C@@H]2CCCN2C(=O)[C@H]([C@@H](C)CC)NC(=O)[C@H](CO)NC(=O)[C@H](CCCCN)NC(=O)[C@H](CCCCN)NC(=O)[C@@H](NC(=O)[C@H](CCCNC(=N)N)NC(=O)[C@@H](N)CCCCN)CSSC[C@@H](C(=O)N[C@@H](Cc2ccccc2)C(N)=O)NC1=O (H-KRCKKSIPPICF-NH2; disulfide 3-11)	Stable	34.7	50.4	Stable	inactive	–	–	–
CC[C@H](C)[C@@H]1NC(=O)[C@@H]2CCCN2C(=O)[C@@H]2CCCN2C(=O)[C@H]([C@@H](C)CC)NC(=O)[C@H](CO)NC(=O)[C@H](CCCCN)NC(=O)[C@H](CCCCN)NC(=O)[C@@H]2CSSC[C@H](NC1=O)C(=O)N[C@@H](Cc1ccccc1)C(=O)N[C@@H](CCCCN)C(=O)N[C@@H](CCCNC(=N)N)C(=O)N[C@@H](CCCNC(=N)N)C(=O)N2 (cyclo(KRRCKKSIPPICF); disulfide 4-12)	–	45.9	64.8	–	inactive	40.2	–	–
CC[C@H](C)[C@@H]1NC(=O)[C@@H]2CCCN2C(=O)[C@@H]2CCCN2C(=O)[C@H]([C@@H](C)CC)NC(=O)[C@H](CO)NC(=O)[C@H](CCCCN)NC(=O)[C@H](CCCCN)NC(=O)[C@@H](NC(=O)[C@H](CCCNC(=N)N)NC(=O)[C@H](CCCNC(=N)N)NC(=O)[C@@H](N)CCCCN)CSSC[C@@H](C(=O)N[C@@H](Cc2ccccc2)C(N)=O)NC1=O (H-KRRCKKSIPPICF-NH2; disulfide 4-12)	–	–	–	–	–	66.5	0.1	3.98
CC[C@H](C)[C@@H]1NC(=O)[C@@H]2CCCN2C(=O)[C@@H]2CCCN2C(=O)[C@H]([C@@H](C)CC)NC(=O)[C@H](CO)NC(=O)[C@H](CCCCN)NC(=O)[C@H]([C@H](C)O)NC(=O)[C@@H]2CSSC[C@H](NC1=O)C(=O)N[C@@H](Cc1ccccc1)C(=O)N1CCC[C@H]1C(=O)N[C@H](C(=O)O)CC(=O)NC(=N)NCCC[C@@H](C(N)=O)C(=O)N2	–	–	98.4	–	–	–	–	–
CC[C@H](C)[C@@H]1NC(=O)[C@@H]2CCCN2C(=O)[C@@H]2CCCN2C(=O)[C@H]([C@@H](C)CC)NC(=O)[C@H](CO)NC(=O)[C@H](CCCCN)NC(=O)[C@H](CCCCN)NC(=O)[C@@H](NC(=O)[C@H](CCCNC(=N)N)NC(=O)[C@@H](N)CCCNC(=N)N)CSSC[C@@H](C(=O)N[C@@H](Cc2ccccc2)C(N)=O)NC1=O (H-RRCKKSIPPICF-NH2; disulfide 3-11)	–	–	–	–	–	63	0.2	6.02

Next, values leading:

Stability [1]	inhibition [2] [%]	inhibition [3] [%]	Stability [4]	inhibition [5]	inhibition [6] [%]	inhibition [7] [%]	inhibition [8] [%]	Structure (SMILES)
Stable	46.6	68.3	Stable	inactive	43.7	–	–	CC[C@H](C)[C@@H]1NC(=O)[C@@H]2CCCN2C(=O)[C@@H]2CCCN2C(=O)[C@H]([C@@H](C)CC)NC(=O)[C@H](CO)NC(=O)[C@H](CCCCN)NC(=O)[C@H](CCCCN)NC(=O)[C@@H](NC(=O)[C@H](CCCNC(=N)N)NC(=O)[C@H](CCCNC(=N)N)NC(=O)[C@@H](N)CCCNC(=N)N)CSSC[C@@H](C(=O)N[C@@H](Cc2ccccc2)C(N)=O)NC1=O (H-RRRCKKSIPPICF-NH2; disulfide 4-12)
–	–	–	–	–	97.2	3.72	46.1	CC[C@H](C)[C@@H]1NC(=O)[C@@H]2CCCN2C(=O)[C@@H]2CCCN2C(=O)[C@H]([C@@H](C)CC)NC(=O)[C@H](CO)NC(=O)[C@H](CCCCN)NC(=O)[C@H](CCCCN)NC(=O)[C@@H]2CSSC[C@H](NC1=O)C(=O)N[C@@H](Cc1ccccc1)C(=O)N[C@@H](CCCNC(=N)N)C(=O)N[C@@H](CCCNC(=N)N)C(=O)N2 (cyclo(CFRRCKKSIPPI); disulfide 1-5)
–	45.2	58.8	–	inactive	34.7	–	–	CC[C@H](C)[C@@H]1NC(=O)[C@@H]2CCCN2C(=O)[C@@H]2CCCN2C(=O)[C@H]([C@@H](C)CC)NC(=O)[C@H](CO)NC(=O)[C@H](CCCCN)NC(=O)[C@H](CCCCN)NC(=O)[C@@H]2CSSC[C@H](NC1=O)C(=O)N[C@@H](Cc1ccccc1)C(=O)N[C@@H](CCCNC(=N)N)C(=O)N[C@@H](CCCNC(=N)N)C(=O)N[C@@H](CCCNC(=N)N)C(=O)N2 (cyclo(RRRCKKSIPPICF); disulfide 4-12)
